Assays:
[1] = Partition coefficient, log P in phosphate buffer solution at pH 7.4; type: physicochemical
Summary of the method: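 Shake-flask partition: 50 µM [¹²⁵I]-labelled compound in phosphate buffer pH 7.4 was mixed with 2 mL n-octanol. Each phase was γ-counted, P was taken as the octanol/buffer activity ratio, and log P was reported.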

[2] = Drug excretion in mouse B16-F0 cells bearing C57BL/6 mouse urine at 0.74 to 0.92 MBq, iv after 72 hrs; type: ADME, organism-based; settings: in vivo
Summary of the method: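 Urine was collected from two B16-F0 tumour-bearing C57BL6 mice for up to 72 h after iv tail-vein injection of the [¹²⁵I]-labelled compound (0.1 µmol). Samples were counted to give cumulative urinary excretion as %ID.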

[3] = Biodistribution in tumor of C57BL/6 mouse bearing mouse B16-F0 cells at 0.74 to 0.92 MBq, iv after 1 hr; type: ADME, organism-based, Neoplasm; settings: in vivo
Summary of the method: (§1)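 [¹²⁵I]-labelled compound given iv by tail vein (0.1 µmol per mouse) to male C57BL6 mice bearing s.c. B16-F0 flank tumours (5 × 10⁵ cells in PBS). Two mice per time point were killed by CO₂, frozen in liquid nitrogen and cut into 40 µm cryosections, eight slices per mouse. Slice radioactivity was read on a multiwire proportional counter, converted to kBq/g and reported as %ID/g.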

[4] = Biodistribution in tumor of C57BL/6 mouse bearing mouse B16-F0 cells at 0.74 to 0.92 MBq, iv after 72 hrs; type: ADME, organism-based, Neoplasm; settings: in vivo; summary of the method: as §1
[5] = Ratio of drug level in tumor to liver of C57BL/6 mouse bearing mouse B16-F0 cells at 0.74 to 0.92 MBq, iv after 1 hr; type: ADME, organism-based; settings: in vivo
Summary of the method: (§2)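 Tumour and organ radioactive concentrations came from whole-body cryosection counting (40 µm slices, eight per mouse, two mice per time) after tail-vein injection of the [¹²⁵I]-labelled compound (0.1 µmol) into male C57BL6 mice bearing s.c. B16-F0 melanoma. Each value is the ratio of the tumour concentration to the organ concentration.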

[6] = Ratio of drug level in tumor to liver of C57BL/6 mouse bearing mouse B16-F0 cells at 0.74 to 0.92 MBq, iv after 3 hrs; type: ADME, organism-based; settings: in vivo; summary of the method: as §2
[7] = Ratio of drug level in tumor to liver of C57BL/6 mouse bearing mouse B16-F0 cells at 0.74 to 0.92 MBq, iv after 6 hrs; type: ADME, organism-based; settings: in vivo; summary of the method: as §2
[8] = Ratio of drug level in tumor to lung of C57BL/6 mouse bearing mouse B16-F0 cells at 0.74 to 0.92 MBq, iv after 1 hr; type: ADME, organism-based; settings: in vivo; summary of the method: as §2
[9] = Ratio of drug level in tumor to lung of C57BL/6 mouse bearing mouse B16-F0 cells at 0.74 to 0.92 MBq, iv after 3 hrs; type: ADME, organism-based; settings: in vivo; summary of the method: as §2
[10] = Ratio of drug level in tumor to brain of C57BL/6 mouse bearing mouse B16-F0 cells at 0.74 to 0.92 MBq, iv after 1 hr; type: ADME, organism-based; settings: in vivo; summary of the method: as §2
[11] = Biodistribution in intestinal content of C57BL/6 mouse bearing mouse B16-F0 cells at 0.74 to 0.92 MBq, iv after 1 hr; type: ADME, organism-based; settings: in vivo
Summary of the method: (§3)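 Male C57BL6 mice with s.c. left-flank B16-F0 melanoma (5 × 10⁵ cells in PBS). Two mice per time point frozen in liquid nitrogen after CO₂ sacrifice. Eight 40 µm whole-body cryosections per mouse read by multiwire proportional counter. cpm/mm² converted to kBq/g and expressed as %ID/g.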

[12] = Biodistribution in intestinal content of C57BL/6 mouse bearing mouse B16-F0 cells at 0.74 to 0.92 MBq, iv after 6 hrs; type: ADME, organism-based; settings: in vivo; summary of the method: as §3
[13] = Biodistribution in Stomach content of C57BL/6 mouse bearing mouse B16-F0 cells at 0.74 to 0.92 MBq, iv after 1 hr; type: ADME, organism-based; settings: in vivo; summary of the method: as §3
[14] = Biodistribution in Stomach content of C57BL/6 mouse bearing mouse B16-F0 cells at 0.74 to 0.92 MBq, iv after 6 hrs; type: ADME, organism-based; settings: in vivo; summary of the method: as §3
[15] = Biodistribution in Stomach content of C57BL/6 mouse bearing mouse B16-F0 cells at 0.74 to 0.92 MBq, iv after 24 hrs; type: ADME, organism-based; settings: in vivo; summary of the method: as §3
Liver [16] = assay: Biodistribution in liver of C57BL/6 mouse bearing mouse B16-F0 cells at 0.74 to 0.92 MBq, iv after 1 hr; type: ADME, organism-based; settings: in vivo; summary of the method: as §3
Liver [17] = assay: Biodistribution in liver of C57BL/6 mouse bearing mouse B16-F0 cells at 0.74 to 0.92 MBq, iv after 3 hrs; type: ADME, organism-based; settings: in vivo; summary of the method: as §3
Liver [18] = assay: Biodistribution in liver of C57BL/6 mouse bearing mouse B16-F0 cells at 0.74 to 0.92 MBq, iv after 6 hrs; type: ADME, organism-based; settings: in vivo; summary of the method: as §3
Muscle tissue [19] = assay: Biodistribution in muscle of C57BL/6 mouse bearing mouse B16-F0 cells at 0.74 to 0.92 MBq, iv after 1 hr; type: ADME, organism-based; settings: in vivo; summary of the method: as §3
Muscle tissue [20] = assay: Biodistribution in muscle of C57BL/6 mouse bearing mouse B16-F0 cells at 0.74 to 0.92 MBq, iv after 3 hrs; type: ADME, organism-based; settings: in vivo; summary of the method: as §3
Lung [21] = assay: Biodistribution in lung of C57BL/6 mouse bearing mouse B16-F0 cells at 0.74 to 0.92 MBq, iv after 1 hr; type: ADME, organism-based; settings: in vivo; summary of the method: as §3
Lung [22] = assay: Biodistribution in lung of C57BL/6 mouse bearing mouse B16-F0 cells at 0.74 to 0.92 MBq, iv after 3 hrs; type: ADME, organism-based; settings: in vivo; summary of the method: as §3
Lung [23] = assay: Biodistribution in lung of C57BL/6 mouse bearing mouse B16-F0 cells at 0.74 to 0.92 MBq, iv after 6 hrs; type: ADME, organism-based; settings: in vivo; summary of the method: as §3
Spleen [24] = assay: Biodistribution in spleen of C57BL/6 mouse bearing mouse B16-F0 cells at 0.74 to 0.92 MBq, iv after 1 hr; type: ADME, organism-based; settings: in vivo; summary of the method: as §1
Spleen [25] = assay: Biodistribution in spleen of C57BL/6 mouse bearing mouse B16-F0 cells at 0.74 to 0.92 MBq, iv after 3 hrs; type: ADME, organism-based; settings: in vivo; summary of the method: as §1
Kidney = assay: Biodistribution in kidney of C57BL/6 mouse bearing mouse B16-F0 cells at 0.74 to 0.92 MBq, iv after 3 hrs; type: ADME, organism-based; settings: in vivo; summary of the method: as §3
Blood [26] = assay: Biodistribution in blood of C57BL/6 mouse bearing mouse B16-F0 cells at 0.74 to 0.92 MBq, iv after 1 hr; type: ADME, organism-based; settings: in vivo; summary of the method: as §3
Blood [27] = assay: Biodistribution in blood of C57BL/6 mouse bearing mouse B16-F0 cells at 0.74 to 0.92 MBq, iv after 3 hrs; type: ADME, organism-based; settings: in vivo; summary of the method: as §3
Blood [28] = assay: Biodistribution in blood of C57BL/6 mouse bearing mouse B16-F0 cells at 0.74 to 0.92 MBq, iv after 6 hrs; type: ADME, organism-based; settings: in vivo; summary of the method: as §3
Thyroid gland = assay: Biodistribution in thyroid of C57BL/6 mouse bearing mouse B16-F0 cells at 0.74 to 0.92 MBq, iv after 3 hrs; type: ADME, organism-based; settings: in vivo; summary of the method: as §1
[29] = Biodistribution in uvea of C57BL/6 mouse bearing mouse B16-F0 cells at 0.74 to 0.92 MBq, iv after 1 hr; type: ADME, organism-based, Uveal tract; settings: in vivo; summary of the method: as §1
[30] = Biodistribution in uvea of C57BL/6 mouse bearing mouse B16-F0 cells at 0.74 to 0.92 MBq, iv after 6 hrs; type: ADME, organism-based, Uveal tract; settings: in vivo; summary of the method: as §1
[31] = Biodistribution in uvea of C57BL/6 mouse bearing mouse B16-F0 cells at 0.74 to 0.92 MBq, iv after 72 hrs; type: ADME, organism-based, Uveal tract; settings: in vivo; summary of the method: as §1

SMILES | logD [1] | Activity [2] [%] | Drug uptake [3] [% ID/g] | Drug uptake [4] [% ID/g] | Ratio [5] | Ratio [6] | Ratio [7] | Ratio [8] | Ratio [9] | Ratio [10] | Drug uptake [11] [% ID/g] | Drug uptake [13] [% ID/g] | Drug uptake [14] [% ID/g] | Drug uptake (Liver [16]) [% ID/g] | Drug uptake (Liver [17]) [% ID/g] | Drug uptake (Liver [18]) [% ID/g] | Drug uptake (Muscle tissue [19]) [% ID/g] | Drug uptake (Lung [21]) [% ID/g] | Drug uptake (Lung [22]) [% ID/g] | Drug uptake (Lung [23]) [% ID/g] | other results
CCN(CC)CCNC(=O)c1ccc2cncc([125I])c2n1.Cl.Cl | 0.51 | 68.9 | 23.2 | 3.3 | 5.92 | 6.1 | 7.69 | 9.86 | 7.41 | 27.14 | 32.83 | 17.58 | 9.17 | 3.92 | 2.27 | 1.49 | 0.86 | 2.36 | 1.87 | 1.26 | Drug uptake [12]: 43.48 % ID/g; Drug uptake [15]: 0.62 % ID/g; Drug uptake (Muscle tissue [20]): 0.43 % ID/g; Drug uptake (Spleen [24]): 5.38 % ID/g; Drug uptake (Spleen [25]): 0.93 % ID/g; Drug uptake (Kidney): 1.51 % ID/g; Drug uptake (Blood [26]): 2.21 % ID/g; Drug uptake (Blood [27]): 1.88 % ID/g; Drug uptake (Blood [28]): 1.36 % ID/g; Drug uptake (Thyroid gland): 41.44 % ID/g; Drug uptake [29]: 24.11 % ID/g; Drug uptake [30]: 13.15 % ID/g; Drug uptake [31]: 13.06 % ID/g
CCN(CC)CCNC(=O)c1ccc([125I])nc1.Cl.Cl | -0.29 | 67.3 | 15.5 | 0.9 | 3.01 | 3.08 | 3.33 | 2.04 | 2.34 | 24.2 | 13.44 | 34.8 | 50.21 | 5.14 | 3.01 | 2.09 | 1.48 | 7.59 | 3.96 | 3.21 | Drug uptake [12]: 2.98 % ID/g; Drug uptake [15]: 1.46 % ID/g; Drug uptake (Spleen [24]): 5.44 % ID/g; Drug uptake (Spleen [25]): 2.68 % ID/g; Drug uptake (Kidney): 3.26 % ID/g; Drug uptake (Blood [26]): 6.67 % ID/g; Drug uptake (Blood [27]): 4.22 % ID/g; Drug uptake (Blood [28]): 3.71 % ID/g; Drug uptake (Thyroid gland): 59.09 % ID/g; Drug uptake [29]: 16.66 % ID/g; Drug uptake [30]: 11.5 % ID/g; Drug uptake [31]: 2.54 % ID/g
CCN(CC)CCNC(=O)c1c[nH]c2ccc([125I])cc2c1=O.Cl.Cl | 1.3 | 23.8 | 4.7 | 2.4 | 0.91 | 2.2 | 18.16 | 2.28 | 4.6 | 67 | 52.94 | 12.74 | 22.27 | 5.16 | 1.84 | 0.32 | 0.92 | 2.06 | 0.88 | 0.15 | Drug uptake [12]: 61.06 % ID/g; Drug uptake [15]: 0.13 % ID/g; Drug uptake (Muscle tissue [20]): 0.13 % ID/g; Drug uptake (Spleen [24]): 1.24 % ID/g; Drug uptake (Spleen [25]): 0.28 % ID/g; Drug uptake (Kidney): 0.8 % ID/g; Drug uptake (Blood [26]): 0.42 % ID/g; Drug uptake (Blood [27]): 0.23 % ID/g; Drug uptake (Blood [28]): 0.17 % ID/g; Drug uptake (Thyroid gland): 4.33 % ID/g; Drug uptake [29]: 5.12 % ID/g; Drug uptake [30]: 5.18 % ID/g; Drug uptake [31]: 6.79 % ID/g
CCN(CC)CCNC(=O)c1cnc2cc([125I])ccc2n1.Cl.Cl | 1.12 | 70.2 | 17 | 12.5 | 1.29 | 3.12 | 5.4 | 2.17 | 4.87 | 7.26 | 15.22 | 24.33 | 21.09 | 13.18 | 8.87 | 7.53 | 2.04 | 7.83 | 5.68 | 4.46 | Drug uptake (Muscle tissue [20]): 0.86 % ID/g; Drug uptake (Spleen [24]): 14.21 % ID/g; Drug uptake (Spleen [25]): 4.69 % ID/g; Drug uptake (Kidney): 9.3 % ID/g; Drug uptake (Blood [26]): 3.45 % ID/g; Drug uptake (Blood [27]): 2.91 % ID/g; Drug uptake (Blood [28]): 3.09 % ID/g; Drug uptake (Thyroid gland): 39.76 % ID/g; Drug uptake [29]: 33.82 % ID/g; Drug uptake [30]: 32.3 % ID/g; Drug uptake [31]: 25.26 % ID/g
